Assay results reported in PMC12716021 (Chemistry & Biodiversity, 2025).

Assays:
[1] = Ferric reducing antioxidant power; conditions: read-out: IC50 FRAP; in vitro; standard gallic acid
[2] = DPPH radical scavenging activity; conditions: read-out: IC50 DPPH; in vitro; standard gallic acid
NO scavenging activity = conditions: read-out: IC50 NO; in vitro; standard gallic acid
Outline: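 Sodium nitroprusside (10 mM, in sodium phosphate buffer pH 7.4) added to test compound ([…]) or distilled water as control, then incubated at 37°C for 2 h. Griess reagent added, and A540 read. NO scavenging % = (1 − A compound/A control) × 100.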

**Q.** What does the source list for `O=C(O)c1cc(O)c(O)c(O)c1` [Gallic acid]?
**A.** IC50 [1]: 117 µM; IC50 [2]: 105 µM; IC50 (NO scavenging activity): 78.5 µM
